From PubChem BioAssay AID623919 (The Scripps Research Institute Molecular Screening Center, 2012)
Calls of active or inactive are those of the source.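 The calls were made as follows: active = recombination in E. coli crosses cut more than 4-fold against the solvent-only control; inactive = cut of 4-fold or less.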

The compounds below were run on E. coli V66 Hfr conjugational recombination, colony counts (assay: Hfr conjugational cross recombinant frequency reduction – V66 E. coli, colony formation, powder samples, 100 µM, counter-screen for AddAB inhibitor project, late-stage follow-up (AID 623919)). Details: at 100 µM; stronger effect = higher value.
How it was run: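 Assay system: E. coli V66 recipient with Hfr donor. Times: 1 h compound exposure plus 30 min mating. Detection: differential plating colony counts. Replicates: duplicates.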

Compound | fold reduction of recombination
N#Cc1c(NC(=O)c2ccc(-c3ccccc3[N+](=O)[O-])o2)sc2c1CCCC2 | 1 (inactive)
CCn1cc(C(=O)O)c(=O)c2cnc(N3CCN(C(=S)Nc4ccccc4F)CC3)nc21 | 2 (inactive)
CCn1cc(C(=O)O)c(=O)c2cnc(N3CCN(C(=S)Nc4ccccc4C)CC3)nc21 | 1 (inactive)
Nc1c(NC(=O)c2ccc([N+](=O)[O-])o2)sc2c1CCCC2 | 1 (inactive)
CC1(C)Cc2c(sc(NC(=O)c3ccco3)c2C#N)CO1 | 2 (inactive)
CC(=O)Nc1ccc2nc(NC(=O)c3ccc([N+](=O)[O-])o3)sc2c1 | 2 (inactive)
CCn1cc(C(=O)O)c(=O)c2cnc(N3CCN(C(=O)Nc4ccccc4)CC3)nc21 | 1 (inactive)
Cc1ccc2nc(/C(C#N)=C\c3ccc([N+](=O)[O-])o3)[nH]c2c1 | 3 (inactive)
CCn1cc(C(=O)O)c(=O)c2cnc(N3CCN(C(=S)NC(=O)c4ccccc4Cl)CC3)nc21 | 2 (inactive)
N#Cc1c(NC(=O)c2ccc([N+](=O)[O-])o2)sc2c1CCCC2 | 1 (inactive)
CC1CCc2c(sc(NC(=O)c3ccc([N+](=O)[O-])o3)c2C#N)C1 (stereo not drawn) | 2 (inactive)
N#Cc1c(NC(=O)c2ccc([N+](=O)[O-])o2)sc2c1CCC2 | 3 (inactive)
Cc1sc(NC(=O)c2ccc(Br)o2)c(C#N)c1C | 1.5 (inactive)
N#Cc1c(NC(=O)C2CC=CCC2C(=O)O)sc2c1CCC2 (stereo not drawn) | 1 (inactive)
CCn1cc(C(=O)O)c(=O)c2cnc(N3CCN(C(=S)Nc4ccc(Cl)cc4)CC3)nc21 | 1 (inactive)
O=C(NCc1cccnc1)c1ccc([N+](=O)[O-])o1 | 18.5
CCn1cc(C(=O)O)c(=O)c2cnc(N3CCN(C(=S)NC(=O)c4ccco4)CC3)nc21 | 1 (inactive)
O=C(Nc1ccc(N2CCOCC2)cc1)c1ccc([N+](=O)[O-])o1 | 2 (inactive)
O=C(Nc1cccc(NC(=O)c2ccccc2Cl)c1)c1ccc([N+](=O)[O-])o1 | 2 (inactive)
CCn1cc(C(=O)O)c(=O)c2cnc(N3CCN(C(=S)NC(=O)c4cccc(C)c4)CC3)nc21 | 1 (inactive)
CCn1cc(C(=O)O)c(=O)c2cnc(N3CCN(C(=S)Nc4cccc(C(F)(F)F)c4)CC3)nc21 | 6
N#Cc1c(NC(=O)c2ccco2)sc2c1CCC2 | 1 (inactive)
CCn1cc(C(=O)O)c(=O)c2cnc(N3CCN(C(=S)Nc4ccccc4OC)CC3)nc21 | 1.5 (inactive)
CCn1cc(C(=O)O)c(=O)c2cnc(N3CCN(C(=S)Nc4ccc5c(c4)OCCO5)CC3)nc21 | 1 (inactive)

Compound | fold reduction of recombination
C=CCNC(=S)N1CCN(c2ncc3c(=O)c(C(=O)O)cn(CC)c3n2)CC1 | 1.5 (inactive)
CCn1cc(C(=O)O)c(=O)c2cnc(N3CCN(C(=S)NC(=O)c4cccnc4)CC3)nc21 | 1 (inactive)
CCn1cc(C(=O)O)c(=O)c2cnc(N3CCN(C(=S)NC(C)c4ccccc4)CC3)nc21 (stereo not drawn) | 1.5 (inactive)
CCn1cc(C(=O)O)c(=O)c2cnc(N3CCN(C(=S)NC4CC5CCC4C5)CC3)nc21 (stereo not drawn) | 1 (inactive)
CCn1cc(C(=O)O)c(=O)c2cnc(N3CCNCC3)nc21 | 50
CCn1cc(C(=O)O)c(=O)c2cnc(N3CCN(C(=S)Nc4ccccc4Cl)CC3)nc21 | 1 (inactive)
CCn1cc(C(=O)O)c(=O)c2cnc(N3CCN(C(=S)Nc4ccc(F)cc4)CC3)nc21 | 1 (inactive)
CCn1cc(C(=O)O)c(=O)c2cc(F)c(N3CCN(C(=S)Nc4cccc(C(F)(F)F)c4)CC3)cc21 | 350
NC(=O)c1ccsc1NC(=O)COC(=O)c1ccc([N+](=O)[O-])o1 | 1.6 (inactive)
CCn1cc(C(=O)O)c(=O)c2cnc(N3CCN(C(=S)Nc4ccc5c(c4)OCO5)CC3)nc21 | 1 (inactive)
CCn1cc(C(=O)O)c(=O)c2cnc(N3CCN(C(=S)NCc4ccccc4)CC3)nc21 | 1 (inactive)
O=C(Nc1ncccn1)c1ccc([N+](=O)[O-])o1 | 20
O=C(OCC(=O)c1cccs1)c1ccc([N+](=O)[O-])o1 | 2.1 (inactive)
CCn1cc(C(=O)O)c(=O)c2cnc(N3CCN(C(=S)NC)CC3)nc21 | 1 (inactive)
Cc1cccnc1NC(=O)c1ccc([N+](=O)[O-])o1 | 3 (inactive)
CCn1cc(C(=O)O)c(=O)c2cnc(N3CCN(C(=S)Nc4ccccc4)CC3)nc21 | 1 (inactive)
C=CCn1c(Sc2ncc([N+](=O)[O-])s2)n[nH]c1=O | 900
Cc1ccc(C(=O)Nc2sc3c(c2C#N)CCCCC3)o1 | 3 (inactive)
N#Cc1c(NC(=O)c2cccc(F)c2)sc2c1CCCC2 | 1 (inactive)
N#Cc1c(NC(=O)c2ccccc2)sc2c1CCC2 | 1 (inactive)
N#Cc1c(NC(=O)c2cnccn2)sc2c1CCCC2 | 1 (inactive)
CC1CCc2c(sc(NC(=O)c3ccc([N+](=O)[O-])o3)c2N)C1 (stereo not drawn) | 2 (inactive)
N#Cc1c(NC(=O)c2ccccc2C(=O)O)sc2c1CCCC2 | 1 (inactive)
Cc1ccc(C(=O)Nc2sc3c(c2C#N)CCC3)o1 | 2 (inactive)
